Data on two molecules can be found in ChEMBL document CHEMBL4613315, “Design of First-in-Class Dual EZH2/HDAC Inhibitor: Biochemical Activity and Biological Evaluation in Cancer Cells” (ACS Med Chem Lett, 2020).

Experiment [1] concerns U-937. The experiment is described as follows: Cytotoxicity against human U937 cells assessed as reduction in cell viability at 10 uM incubated for 96 hrs by CellTiter-Glo Luminescent cell viability assay relative to control. It counts as functional. As to conditions: U-937, 96 h. An outline of the steps: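 Viability of U937 (5–25 μM) and RH4 (5–35 μM) cells after 48, 72 and 96 h of treatment at increasing concentrations.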
Background: Cellular ATP, detected with luciferase, serves as a proxy for viable cell number.

Experiment [2] in a line: Induction of apoptosis in human RH4 cells assessed as late apoptotic cells at 28 uM incubated for 72 hrs by annexin V-FITC staining based flow cytometry (reference value: 2.1 %). Type of experiment: functional. Background: A flow cytometer gives signals particle by particle.
Experiment [3] deals with U-937. The experiment is described as follows: Induction of apoptosis in human U937 cells assessed as necrotic cells at 10 uM incubated for 72 hrs by annexin V-FITC staining based flow cytometry (reference value: 0.5 %). It counts as functional.
For experiment [4], the system named is U-937. The experiment is described as follows: Induction of apoptosis in human U937 cells assessed as late apoptotic cells at 10 uM incubated for 72 hrs by annexin V-FITC staining based flow cytometry (reference value: 0.7 %). It counts as functional.
Experiment [5] in a line: Induction of apoptosis in human RH4 cells assessed as viable cells at 28 uM incubated for 72 hrs by annexin V-FITC staining based flow cytometry (reference value: 86.6 %). Particulars: Rh4, 72 h, read-out: Activity. Type of experiment: functional.
The target in the next experiment is Histone deacetylase 5 (Homo sapiens, UniProt Q9UQL6). The experiment is described as follows: Inhibition of human recombinant HDAC5 using AMC-K(TFA)GL as substrate by fluorescence based assay.
Experiment [6] concerns U-937. The experiment is described as follows: Induction of differentiation of human U937 cells assessed as increase in CD11b level at 25 uM incubated for 72 hrs by flow cytometry analysis. Type of experiment: functional. An outline of the steps:
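U937 cells were treated for 72 h at 10 and 25 μM, and surface CD11b expression was measured as a differentiation marker.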

Experiment [7] in a line: Cell cycle arrest in human RH4 cells assessed as S accumulation at 28 uM incubated for 72 hrs by propidium iodide staining based flow cytometry (reference value: 29.9 %). Type of experiment: functional.
The subject of experiment [8] is U-937. The experiment is described as follows: Induction of apoptosis in human U937 cells assessed as early apoptotic cells at 10 uM incubated for 72 hrs by annexin V-FITC staining based flow cytometry (reference value: 3.4 %). Type of experiment: functional.
The nature of experiment [9]: Cell cycle arrest in human RH4 cells assessed as subG1 accumulation at 14 uM incubated for 72 hrs by propidium iodide staining based flow cytometry (reference value: 1.9 %). Type of experiment: functional.
In experiment [10] the test system is U-937. The experiment is described as follows: Cell cycle arrest in human U937 cells assessed as subG1 accumulation at 25 uM incubated for 72 hrs by propidium iodide staining based flow cytometry (reference value: 4.9 %). It counts as functional.
Experiment [11] is described as follows: Cell cycle arrest in human RH4 cells assessed as subG1 accumulation at 28 uM incubated for 72 hrs by propidium iodide staining based flow cytometry (reference value: 1.9 %). Type of experiment: functional.
The next experiment concerns U-87MG ATCC. The experiment is described as follows: Upregulation of snail in human U87 cells at 5 to 25 uM incubated for 24 hrs by Western blot analysis. Type of experiment: functional, cell-based. An outline of the steps: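 U87 glioblastoma cells exposed for 24 h at 5, 10 and 25 μM, with DMSO vehicle as control. Snail and E-cadherin protein levels were read by Western blot, with tubulin as the loading control.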
(In western blotting, separated proteins are transferred to a membrane and probed.)

For experiment [12], the system named is U-937. The experiment is described as follows: Cytotoxicity against human U937 cells assessed as reduction in cell viability at 10 uM in presence of vorinostat incubated for 72 hrs by CellTiter-Glo Luminescent cell viability assay relative to control. Particulars: U-937, 72 h. It counts as functional. An outline of the steps: (§1)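 Viability after 72 h of single-agent or combined treatment with the HDAC inhibitor (0.05–0.25 μM) and the EZH2 inhibitor. EZH2 inhibitor range: U937 5–25 μM; RH4 10–50 μM. Synergy was assessed by combination index and isobologram analysis.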

Experiment [13] deals with T1, Histone-lysine N-methyltransferase EZH2 (Homo sapiens, UniProt Q15910). The experiment is described as follows: Inhibition of EZH2 in human RH4 cells assessed as H3K27me3 level at 50 uM incubated for 96 hrs by Western blot analysis. It counts as cell-based.
Experiment [14] has as its target T2, Protein deacetylase HDAC6 (Homo sapiens) (UniProt Q9UBN7).
T2 sequence (whole entry): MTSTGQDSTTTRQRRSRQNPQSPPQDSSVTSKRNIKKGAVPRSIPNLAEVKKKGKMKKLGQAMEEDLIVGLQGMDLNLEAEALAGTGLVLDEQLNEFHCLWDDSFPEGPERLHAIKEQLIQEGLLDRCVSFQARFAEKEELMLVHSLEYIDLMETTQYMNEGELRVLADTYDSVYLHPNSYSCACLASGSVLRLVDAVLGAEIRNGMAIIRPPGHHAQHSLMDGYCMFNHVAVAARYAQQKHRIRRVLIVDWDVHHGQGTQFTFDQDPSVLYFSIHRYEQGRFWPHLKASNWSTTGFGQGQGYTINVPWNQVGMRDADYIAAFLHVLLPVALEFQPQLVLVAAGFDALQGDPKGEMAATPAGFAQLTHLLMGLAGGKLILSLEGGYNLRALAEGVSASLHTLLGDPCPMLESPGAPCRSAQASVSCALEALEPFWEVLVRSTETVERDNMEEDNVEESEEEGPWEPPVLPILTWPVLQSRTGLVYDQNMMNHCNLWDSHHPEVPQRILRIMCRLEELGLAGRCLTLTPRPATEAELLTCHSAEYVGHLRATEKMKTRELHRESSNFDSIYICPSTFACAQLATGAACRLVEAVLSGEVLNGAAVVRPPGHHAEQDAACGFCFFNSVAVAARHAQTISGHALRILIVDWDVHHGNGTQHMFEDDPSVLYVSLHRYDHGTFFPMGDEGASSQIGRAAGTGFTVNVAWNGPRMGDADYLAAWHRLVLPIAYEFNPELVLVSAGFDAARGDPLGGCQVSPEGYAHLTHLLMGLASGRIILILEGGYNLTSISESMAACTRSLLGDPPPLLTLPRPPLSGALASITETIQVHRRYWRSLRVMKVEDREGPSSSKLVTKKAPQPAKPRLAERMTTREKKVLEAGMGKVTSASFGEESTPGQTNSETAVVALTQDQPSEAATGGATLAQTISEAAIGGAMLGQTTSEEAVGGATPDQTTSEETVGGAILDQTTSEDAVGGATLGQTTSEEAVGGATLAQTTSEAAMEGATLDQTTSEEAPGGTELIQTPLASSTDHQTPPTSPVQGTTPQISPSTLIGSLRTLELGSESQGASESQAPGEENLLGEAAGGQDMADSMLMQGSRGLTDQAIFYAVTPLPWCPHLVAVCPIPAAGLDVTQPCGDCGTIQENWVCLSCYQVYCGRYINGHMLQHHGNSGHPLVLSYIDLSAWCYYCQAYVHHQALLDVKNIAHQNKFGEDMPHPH
The experiment is described as follows: Inhibition of HDAC6 in human RH4 cells assessed as acetylated alpha-tubulin level at 50 uM incubated for 72 hrs by Western blot analysis. Type of experiment: cell-based.

Experiment [15] in a line: Cytotoxicity against human RH4 cells assessed as combinational index measured at fraction affected value of 0.45 in presence of vorinostat at 20 uM incubated for 72 hrs by CellTiter-Glo Luminescent cell viability assay. It counts as functional. An outline of the steps: as §1
The target of experiment [16] is T1, Histone-lysine N-methyltransferase EZH2. The experiment is described as follows: Inhibition of EZH2 in human RH4 cells assessed as H3K27me3 level at 50 uM in presence of vorinostat incubated for 96 hrs by Western blot analysis (reference value: 1). It counts as cell-based. An outline of the steps:
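RH4 cells co-treated with EZH2 inhibitor at 50 μM plus HDAC inhibitor at 0.15 μM; Western blot after 72 or 96 h for H3K27me3 or acetyl-tubulin, vinculin loading control; densitometry normalized to loading control then DMSO vehicle.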

Calls of active or inactive are those of the source. The rule behind the calls is not given here.

T1 sequence (Q15910 whole entry, looked up): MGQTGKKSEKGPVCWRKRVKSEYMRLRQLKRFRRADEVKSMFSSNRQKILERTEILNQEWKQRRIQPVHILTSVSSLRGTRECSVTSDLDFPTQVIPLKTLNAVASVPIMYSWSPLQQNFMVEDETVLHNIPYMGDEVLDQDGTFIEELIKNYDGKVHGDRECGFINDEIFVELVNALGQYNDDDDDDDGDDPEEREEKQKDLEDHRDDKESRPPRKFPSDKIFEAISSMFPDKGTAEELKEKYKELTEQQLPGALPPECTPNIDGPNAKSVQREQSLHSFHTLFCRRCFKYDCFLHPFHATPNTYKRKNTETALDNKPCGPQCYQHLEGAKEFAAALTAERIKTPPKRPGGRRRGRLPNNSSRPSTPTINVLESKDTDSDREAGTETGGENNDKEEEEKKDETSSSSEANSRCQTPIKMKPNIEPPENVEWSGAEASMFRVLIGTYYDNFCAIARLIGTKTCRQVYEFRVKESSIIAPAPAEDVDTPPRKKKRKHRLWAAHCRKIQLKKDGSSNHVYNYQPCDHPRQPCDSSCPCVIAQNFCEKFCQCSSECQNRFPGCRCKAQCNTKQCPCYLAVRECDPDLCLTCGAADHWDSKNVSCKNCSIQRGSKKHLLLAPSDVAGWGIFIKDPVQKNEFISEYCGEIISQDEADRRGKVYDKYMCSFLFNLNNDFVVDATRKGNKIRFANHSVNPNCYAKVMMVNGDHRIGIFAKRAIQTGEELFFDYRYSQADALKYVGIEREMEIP
Sequence of Histone deacetylase 5 (Q9UQL6 whole entry): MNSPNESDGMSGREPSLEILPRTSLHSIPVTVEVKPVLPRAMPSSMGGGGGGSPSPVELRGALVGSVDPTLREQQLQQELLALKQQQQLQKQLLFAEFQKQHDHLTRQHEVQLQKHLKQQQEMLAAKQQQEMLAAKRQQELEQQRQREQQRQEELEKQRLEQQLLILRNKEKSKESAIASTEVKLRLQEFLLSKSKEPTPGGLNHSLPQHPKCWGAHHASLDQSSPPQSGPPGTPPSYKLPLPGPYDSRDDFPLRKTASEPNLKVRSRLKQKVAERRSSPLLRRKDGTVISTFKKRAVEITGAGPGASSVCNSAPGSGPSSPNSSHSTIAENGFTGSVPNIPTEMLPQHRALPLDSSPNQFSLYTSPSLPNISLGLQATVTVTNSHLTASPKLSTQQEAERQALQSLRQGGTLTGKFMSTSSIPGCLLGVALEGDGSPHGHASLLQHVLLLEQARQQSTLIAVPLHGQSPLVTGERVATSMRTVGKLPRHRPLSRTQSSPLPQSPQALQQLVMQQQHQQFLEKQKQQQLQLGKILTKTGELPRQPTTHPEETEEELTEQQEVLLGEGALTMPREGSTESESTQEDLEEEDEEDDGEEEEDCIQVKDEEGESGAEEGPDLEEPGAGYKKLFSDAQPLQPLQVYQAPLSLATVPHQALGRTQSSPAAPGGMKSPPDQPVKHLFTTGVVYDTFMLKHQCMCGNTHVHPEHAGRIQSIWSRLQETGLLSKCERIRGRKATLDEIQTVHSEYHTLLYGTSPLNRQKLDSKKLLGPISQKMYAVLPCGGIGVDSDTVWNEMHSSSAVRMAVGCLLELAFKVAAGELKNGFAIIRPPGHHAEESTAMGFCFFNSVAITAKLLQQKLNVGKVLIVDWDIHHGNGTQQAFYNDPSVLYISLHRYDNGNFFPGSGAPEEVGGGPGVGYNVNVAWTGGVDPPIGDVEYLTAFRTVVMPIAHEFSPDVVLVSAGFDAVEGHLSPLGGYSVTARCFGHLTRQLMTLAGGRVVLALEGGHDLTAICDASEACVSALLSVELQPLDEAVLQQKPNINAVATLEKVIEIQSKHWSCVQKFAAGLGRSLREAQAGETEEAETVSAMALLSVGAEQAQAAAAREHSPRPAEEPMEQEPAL

In the case of `Cc1cc(C)c(CNC(=O)c2cc(C)n(-c3cccc(NC(=O)CCCCCCC(=O)NO)c3)c2C)c(=O)[nH]1`, the inhibition (commonly how much of the control response was suppressed) at 10 µM in the experiment on U-937 [1] was 60%. For the same molecule, the Activity in [2] stood at 4.4%; with U-937 [3] it was 0.1%; with U-937 [4], 0.7%; in experiment [7] it was 19.8%; in the experiment on U-937 [8], 4.2%; in [9], 3.8%. Also, the Activity in the experiment with U-937 [10] turned out to be 36.1%; in [11], 28.1%. Moreover, in experiment [5], the viability at 28 µM stood at 68.7%. The half-maximal inhibitory concentration (IC50) – broadly, the concentration at which inhibition is half-maximal – at Histone deacetylase 5 was 16.6 µM. For the same molecule, the “fold change (FC)” value in the experiment with U-937 [6] is on record as 2.7. The result in the experiment with U-87MG ATCC was inactive.
As to `Cc1cc(C)c(CNC(=O)c2cc(C)n(-c3ccccc3)c2C)c(=O)[nH]1`, the inhibition at 10 µM in the experiment with U-937 [12] was found to be 70%. The fold change (FC) in experiment [13] came out at 0.3; in experiment [14], 0.6; in experiment [16], 0.2. In experiment [15], the CI was determined as 0.49.
